# Assay results reported in ChEMBL document CHEMBL1152467, “Pharmacokinetics and pharmacodynamics of piperaquine in a murine malaria model” (Antimicrob Agents Chemother, 2008).
# Activity calls are given as the source filed them. No cut-off for these calls is given here.
# Columns and labels:
# Plasmodium berghei [1] = test: Antiparasitic activity as parasitaemia against Plasmodium berghei ANKA infected Swiss mice (Mus musculus) at 30 mg/kg intraperitoneal dose 64 hrs post infection; type: functional
# Procedure, shortened: (§1)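 Male Swiss mice were infected i.p. with 10^7 P. berghei ANKA-parasitized erythrocytes. At 64 h (3-5% parasitemia) they received a single i.p. dose of piperaquine phosphate suspension: 300, 900 or 2,700 μg in 100 μl (about 10, 30, 90 mg/kg). Parasitemia came from May-Grünwald Giemsa tail-blood thin films, counting 30-100 fields (detection limit about 0.002%). Groups had 13-14 mice; controls had 8.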
# Plasmodium berghei [2] = test: Antiparasitic activity as reduced parasitaemia after 36 hrs against Plasmodium berghei ANKA infected Swiss mice (Mus musculus) at 30 mg/kg intraperitoneal dosed 64 hrs post infection; type: functional; procedure, shortened: as §1
# Plasmodium berghei [3] = test: Antiparasitic activity as reduced parasitaemia after 36 hrs against Plasmodium berghei ANKA infected Swiss mice (Mus musculus) at 10 mg/kg intraperitoneal dosed 64 hrs post infection; type: functional
# Procedure, shortened: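 Male Swiss mice (5–6 weeks) infected i.p. with 10^7 P. berghei ANKA-parasitized erythrocytes from BALB/c donor blood diluted in citrate-phosphate-dextrose. Single i.p. dose given at 64 h, suspended in 50% glycerol/30% phosphate buffer pH 7.1/20% polysorbate 80, 100 µl. n = 14; vehicle controls n = 8. Parasitemia counted on methanol-fixed, May-Grünwald Giemsa tail-vein smears, expressed as fold decline from predose level.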
# Plasmodium berghei [4] = test: Antiparasitic activity as reduced parasitaemia at day 22-30 against Plasmodium berghei ANKA infected Swiss mice (Mus musculus) at 30 mg/kg intraperitoneal dose 64 hrs post infection; type: functional; set-up: scale not given: the % may be the effect or the level left; procedure, shortened: as §1
# Plasmodium berghei [5] = test: Antiparasitic activity as median survival time after 30 days against Plasmodium berghei ANKA infected Swiss mice (Mus musculus) at 30 mg/kg intraperitoneal dose 64 hrs post infection; type: functional
# Procedure, shortened: (§2)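 Male Swiss mice (5–6 weeks) inoculated i.p. with 10^7 P. berghei ANKA-parasitized erythrocytes. At 64 h (3–5% parasitemia), each received a single i.p. 100 μl PQP suspension in 50% glycerol, 30% phosphate buffer (pH 7.1) and 20% polysorbate 80. Parasitemia was followed on tail-vein Giemsa smears. Mice were euthanized at >40% parasitemia or >10% weight loss within 24 h. Groups of 14 treated, 8 controls.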
# Plasmodium berghei [6] = test: Antiparasitic activity as parasitaemia at day 16 against Plasmodium berghei ANKA infected Swiss mice (Mus musculus) at 90 mg/kg intraperitoneal dose 64 hrs post infection; type: functional; procedure, shortened: as §1
# Plasmodium berghei [7] = test: Antiparasitic activity as mean parasitaemia after 22 days against Plasmodium berghei ANKA infected Swiss mice (Mus musculus) at 30 mg/kg intraperitoneal dose 64 hrs post infection; type: functional; procedure, shortened: as §1
# Plasmodium berghei [8] = test: Antiparasitic activity as median survival time against Plasmodium berghei ANKA infected Swiss mice (Mus musculus) at 10 mg/kg intraperitoneal dose 64 hrs post infection; type: functional; procedure, shortened: as §2
# Plasmodium berghei [9] = test: Antiparasitic activity as parasitaemia at day 60 against Plasmodium berghei ANKA infected Swiss mice (Mus musculus) at 90 mg/kg intraperitoneal dose 64 hrs post infection; type: functional; procedure, shortened: as §1
# Plasmodium berghei [10] = test: Antiparasitic activity as parasitaemia after 4 days against Plasmodium berghei ANKA infected Swiss mice (Mus musculus) at 90 mg/kg intraperitoneal dose; type: functional; procedure, shortened: as §1
# Plasmodium berghei [11] = test: Antiparasitic activity as peripheral parasitaemia 2 weeks after day 60 reinfection against Plasmodium berghei ANKA infected Swiss mice (Mus musculus) at 90 mg/kg intraperitoneal dose 64 hrs post infection; type: functional
# Procedure, shortened: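 Swiss mice given a single i.p. 90 mg/kg piperaquine phosphate 64 h after P. berghei ANKA infection were reinoculated i.p. with 10^7 parasitized erythrocytes on day 60. Age-matched previously uninfected mice (untreated, vehicle, or drug on day 0) were inoculated alongside. Parasitemia was read daily from Giemsa-stained tail-blood films for 2 weeks.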
# Plasmodium berghei [12] = test: Antiparasitic activity as parasitaemia against Plasmodium berghei ANKA infected Swiss mice (Mus musculus) at 10 mg/kg intraperitoneal dose 64 hrs post infection; type: functional; procedure, shortened: as §1
# [13] = Plasma concentration in Swiss mice (Mus musculus) infected with Plasmodium berghei ANKA at 90 mg/kg, intraperitoneally administered 64 hrs after infection measured after 2 hrs; type: ADME, organism-based; set-up: dose 90 mg/kg, route intraperitoneal; conditions: ip
# Procedure, shortened: (§3)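 P. berghei ANKA-infected male Swiss mice (10^7 parasitized erythrocytes i.p.) got one i.p. dose of 2,700 μg piperaquine phosphate (about 90 mg/kg) in glycerol/phosphate buffer/polysorbate 80 suspension, 64 h post-inoculation. Cardiac blood was drawn from 5 mice per time point, 0 h to […]. Plasma piperaquine was measured by HPLC, with concentrations normalized to 90 mg/kg. Noncompartmental and two-compartment fits (1/y2 weighting) used group means.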
# [14] = Plasma concentration in Swiss mice (Mus musculus) infected with Plasmodium berghei ANKA at 90 mg/kg, intraperitoneally administered 64 hrs after infection measured after 36 hrs; type: ADME, organism-based; set-up: dose 90 mg/kg, route intraperitoneal; conditions: ip; procedure, shortened: as §3
# [15] = Half life in healthy Swiss mouse at 90 mg/kg, ip; type: ADME, organism-based; set-up: dose 90 mg/kg, route intraperitoneal; conditions: in vivo
# Procedure, shortened: (§4)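 Uninfected male Swiss mice (6 weeks old) received a single i.p. dose of 2,700 μg piperaquine phosphate suspension (about 90 mg/kg). Cardiac-puncture blood was collected under pentobarbitone from n = 5 per time, 0 h to 25 days. Lithium heparin plasma was assayed by HPLC and normalized to a 90 mg/kg dose. Mean profiles were analysed noncompartmentally and by a two-compartment model (1/y2 weighting).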
# [16] = AUC in healthy Swiss mouse at 90 mg/kg, ip; type: ADME, organism-based; set-up: dose 90 mg/kg, route intraperitoneal; conditions: plasma; procedure, shortened: as §4
# [17] = Apparent clearance in healthy Swiss mouse at 90 mg/kg, ip; type: ADME, organism-based; set-up: dose 90 mg/kg, route intraperitoneal; conditions: in vivo; procedure, shortened: as §4
# Mus musculus [18] = test: Apparent volume of distribution in healthy Swiss mouse at 90 mg/kg, ip; type: ADME, organism-based; set-up: dose 90 mg/kg, route intraperitoneal; conditions: in vivo; procedure, shortened: as §4
# [19] = Initial half life in healthy Swiss mouse at 90 mg/kg, ip by two compartment model assay; type: ADME, organism-based; set-up: dose 90 mg/kg, route intraperitoneal; conditions: in vivo, read-out: alphat1/2 (converted); procedure, shortened: as §4
# [20] = Terminal half life in healthy Swiss mouse at 90 mg/kg, ip by two compartment model assay; type: ADME, organism-based; set-up: dose 90 mg/kg, route intraperitoneal; conditions: in vivo, read-out: beta t1/2 (converted); procedure, shortened: as §4
# [21] = Half life in Swiss mice (Mus musculus) infected with Plasmodium berghei ANKA at 90 mg/kg, intraperitoneally administered 64 hrs after infection; type: ADME, organism-based; set-up: dose 90 mg/kg, route intraperitoneal; conditions: in vivo, ip; procedure, shortened: as §3
# [22] = AUC in Swiss mice (Mus musculus) infected with Plasmodium berghei ANKA at 90 mg/kg, intraperitoneally administered 64 hrs after infection; type: ADME, organism-based; set-up: dose 90 mg/kg, route intraperitoneal; conditions: plasma, ip; procedure, shortened: as §3
# [23] = Apparent clearance in Swiss mice (Mus musculus) infected with Plasmodium berghei ANKA at 90 mg/kg, intraperitoneally administered 64 hrs after infection; type: ADME, organism-based; set-up: dose 90 mg/kg, route intraperitoneal; conditions: in vivo, ip; procedure, shortened: as §3
# Mus musculus [24] = test: Apparent volume of distribution in Swiss mice (Mus musculus) infected with Plasmodium berghei ANKA at 90 mg/kg, intraperitoneally administered 64 hrs after infection; type: ADME, organism-based; set-up: dose 90 mg/kg, route intraperitoneal; conditions: in vivo, ip; procedure, shortened: as §3
# [25] = Initial half life in Swiss mice (Mus musculus) infected with Plasmodium berghei ANKA at 90 mg/kg, intraperitoneally by two compartment model assay; type: ADME, organism-based; set-up: dose 90 mg/kg, route intraperitoneal; conditions: in vivo, ip, read-out: alphat1/2 (converted); procedure, shortened: as §3
# [26] = Terminal half life in Swiss mice (Mus musculus) infected with Plasmodium berghei ANKA at 90 mg/kg, intraperitoneally by two compartment model assay; type: ADME, organism-based; set-up: dose 90 mg/kg, route intraperitoneal; conditions: in vivo, ip, read-out: beta t1/2 (converted); procedure, shortened: as §3
# Mus musculus [27] = test: Plasma concentration in Swiss mice (Mus musculus) infected with Plasmodium berghei ANKA at 90 mg/kg, intraperitoneally administered 64 hrs after infection measured after 2 to 7 days; type: ADME, organism-based; set-up: dose 90 mg/kg, route intraperitoneal; conditions: in vivo, ip; procedure, shortened: as §3
# Plasmodium berghei [28] = test: Antiparasitic activity as parasitaemia after 36 hrs against Plasmodium berghei ANKA infected Swiss mice (Mus musculus) at 90 mg/kg intraperitoneal dose 64 hrs post infection; type: functional; procedure, shortened: as §1
# [29] = Plasma concentration in Swiss mice (Mus musculus) infected with Plasmodium berghei ANKA at 90 mg/kg, intraperitoneally administered 64 hrs after infection measured after 30 days; type: ADME, organism-based; set-up: dose 90 mg/kg, route intraperitoneal; conditions: ip; procedure, shortened: as §3
# [30] = Plasma concentration in Swiss mice (Mus musculus) infected with Plasmodium berghei ANKA at 90 mg/kg, intraperitoneally administered 64 hrs after infection measured after 60 days; type: ADME, organism-based; set-up: dose 90 mg/kg, route intraperitoneal; conditions: ip; procedure, shortened: as §3
# [31] = Terminal half life in adult human; type: ADME, organism-based; conditions: in vivo, read-out: beta t1/2 (converted)
# [32] = Terminal half life in human children; type: ADME, organism-based; conditions: in vivo, read-out: beta t1/2 (converted)
# Plasmodium berghei [33] = test: Antiparasitic activity as survival at day 30 against Plasmodium berghei ANKA infected Swiss mice (Mus musculus) at 30 mg/kg intraperitoneal dose 64 hrs post infection; type: functional; procedure, shortened: as §2
# Plasmodium berghei [34] = test: Antiparasitic activity as survival at day 30 against Plasmodium berghei ANKA infected Swiss mice (Mus musculus) at 10 mg/kg intraperitoneal dose 64 hrs post infection; type: functional; procedure, shortened: as §2
# [35] = Toxicity in mouse; type: organism-based; conditions: in vivo
# Plasmodium berghei [36] = test: Antiparasitic activity as survival at day 30 against Plasmodium berghei ANKA infected Swiss mice (Mus musculus) at 20-30 mg/kg intraperitoneal dose 64 hrs post infection; type: functional
# Plasmodium berghei [37] = test: Antimalarial activity against chloroquine-sensitive Plasmodium berghei by Peters 4 day test; conditions: 96 h
# Plasmodium berghei [38] = test: Antiparasitic activity as reduced parasitaemia against Plasmodium berghei ANKA infected Swiss mice (Mus musculus) at 10 mg/kg intraperitoneal dose 64 hrs post infection; type: functional, organism-based; set-up: dose 10 mg/kg; procedure, shortened: as §1
# Plasmodium berghei [39] = test: Antiparasitic activity as reduced parasitaemia against Plasmodium berghei ANKA infected Swiss mice (Mus musculus) at 30 mg/kg intraperitoneal dose 64 hrs post infection; type: functional, organism-based; set-up: dose 30 mg/kg; procedure, shortened: as §1
# Plasmodium berghei [40] = test: Antiparasitic activity as reduced parasitaemia against Plasmodium berghei ANKA infected Swiss mice (Mus musculus) at 90 mg/kg intraperitoneal dose 64 hrs post infection; type: functional, organism-based; set-up: dose 90 mg/kg; procedure, shortened: as §1
# Plasmodium berghei [41] = test: Antiparasitic activity as reduced parasitaemia after 24 hrs against Plasmodium berghei ANKA infected Swiss mice (Mus musculus) at 30 mg/kg intraperitoneal dose 64 hrs post infection; type: functional, organism-based; set-up: dose 30 mg/kg; procedure, shortened: as §1
# Plasmodium berghei [42] = test: Antiparasitic activity as reduced parasitaemia at day 3 against Plasmodium berghei ANKA infected Swiss mice (Mus musculus) at 30 mg/kg intraperitoneal dose 64 hrs post infection; type: functional, organism-based; set-up: dose 30 mg/kg; procedure, shortened: as §1
structure (smiles),measurement,setting,value
C[C@H]1[C@@H](O)O[C@@H]2O[C@@]3(C)CC[C@H]4[C@H](C)CC[C@@H]1[C@@]24OO3 [ARTENIMOL],Activity,Plasmodium berghei [1],4.6%
same,fold change (FC),Plasmodium berghei [2],11.9
Clc1ccc2c(N3CCN(CCCN4CCN(c5ccnc6cc(Cl)ccc56)CC4)CC3)ccnc2c1.O=P(O)(O)O [PIPERAQUINE PHOSPHATE],fold change (FC),Plasmodium berghei [3],12.8
same,Activity,Plasmodium berghei [4],0.1%
same,Activity,Plasmodium berghei [5],54 days
same,Activity,Plasmodium berghei [6],1.8%
same,Activity,Plasmodium berghei [7],11%
same,Activity,Plasmodium berghei [8],10 days
same,Activity,Plasmodium berghei [9],< 0.1%
same,Activity,Plasmodium berghei [10],>10%
same,Activity,Plasmodium berghei [11],<1%
same,Activity,Plasmodium berghei [12],1.5%
Clc1ccc2c(N3CCN(CCCN4CCN(c5ccnc6cc(Cl)ccc56)CC4)CC3)ccnc2c1 [PIPERAQUINE],concentration at 2 h,[13],250 ng/mL
same,concentration at 36 h,[14],45 ng/mL
same,half-life,[15],17.8 days
same,AUC,[16],33500 ng·h/mL
same,CL/F,[17],25.8 mL/min/kg
same,Vd,Mus musculus [18],956 L/kg
same,half-life,[19],0.59 days
same,half-life,[20],20.7 days
same,half-life,[21],16.1 days
same,AUC at 64 h,[22],27300 ng·h/mL
same,CL/F,[23],31.7 mL/min/kg
same,Vd,Mus musculus [24],1059 L/kg
same,half-life,[25],0.35 days
same,half-life,[26],15.4 days
same,Cp,Mus musculus [27],20 ng/mL
same,Activity,Plasmodium berghei [28],0.002%
same,concentration at 720 h,[29],> 10 ng/mL
same,concentration at 1440 h,[30],3 ng/mL
same,half-life,[31],23 days
same,half-life,[32],14 days
same,Activity,Plasmodium berghei [33],70%
same,Activity,Plasmodium berghei [34],0%
same,LD50,[35],1100 mg/kg
same,Activity,Plasmodium berghei [36],50%
same,ED50,Plasmodium berghei [37],4.5 mg/kg
Clc1ccc2c(N3CCN(CCCN4CCN(c5ccnc6cc(Cl)ccc56)CC4)CC3)ccnc2c1,Activity,Plasmodium berghei [38],Active
same,Activity,Plasmodium berghei [39],Active
same,Activity,Plasmodium berghei [40],Active
same,Activity,Plasmodium berghei [41],Active
same,Activity,Plasmodium berghei [42],Active
